Measurements: article PMC6175042 (Journal of nuclear medicine : official publication, Society …, 2018)

Legend:
αvβ3 integrin = details: cited from earlier work
[1] = Ex vivo biodistribution in mice with FaDu xenografts; details: female, BALB/c nude (BALB/c nu/nu/Foxn1nu), mouse, salivary glands, iv, 0.5 nmol/mouse
[2] = tested on: αvβ3 integrin-negative FaDu xenograft tumours (αvβ3 integrin expressed solely on neovasculature); test: as above; details: i.v. 0.5 nmol/mouse, 1 h post injection, n=5; for Tumour uptake, FaDu: mean ± SD; for Tumour-to-blood ratio, FaDu / Tumour-to-duodenum ratio / Tumour-to-heart ratio / Tumour-to-kidneys ratio / Tumour-to-liver ratio / Tumour-to-lung ratio / Tumour-to-muscle ratio / Tumour-to-pancreas ratio / Tumour-to-spleen ratio / Tumour-to-stomach ratio: FaDu
[3] = tested on: αvβ3 integrin-positive SK-RC-52 xenograft tumours; test: Ex vivo biodistribution in mice with SK-RC-52 xenografts; details: i.v. 0.5 nmol/mouse, 1 h post injection, n=5; for Tumour uptake, SK-RC-52: mean ± SD; for Tumour-to-blood ratio, SK-RC-52 / Tumour-to-duodenum ratio / Tumour-to-heart ratio / Tumour-to-kidneys ratio / Tumour-to-liver ratio / Tumour-to-lung ratio / Tumour-to-muscle ratio / Tumour-to-pancreas ratio / Tumour-to-spleen ratio / Tumour-to-stomach ratio: SK-RC-52
In short: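 Female athymic BALB/c nu/nu mice (6–8 weeks) received 2x10^6 SK-RC-52 cells s.c. in the left flank. Cells were grown in RPMI 1640 with 10% FCS and 1% glutamine. The 68Ga-labelled test compound (15 MBq in 0.3 ml PBS with 0.5% BSA, pH 7.4) was injected via the tail vein into awake, heat-lamp-warmed mice. After CO2/O2 euthanasia, tissues were dissected, weighed and gamma-counted against 1% standards, giving %ID/g.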

SMILES | Tumour targeting compared to monomeric RGD peptides (αvβ3 integrin) | tissue uptake at 1 h [1] [%ID/g] | Tumour uptake, FaDu [2] [%ID/g] | Tumour-to-blood ratio, FaDu [2] | Tumour-to-duodenum ratio [2] | Tumour-to-heart ratio [2] | Tumour-to-kidneys ratio [2] | Tumour-to-liver ratio [2] | Tumour-to-lung ratio [2] | Tumour-to-muscle ratio [2] | Tumour-to-pancreas ratio [2] | Tumour-to-spleen ratio [2] | Tumour-to-stomach ratio [2] | Tumour uptake, SK-RC-52 [3] [%ID/g] | Tumour-to-blood ratio, SK-RC-52 [3] | Tumour-to-duodenum ratio [3] | Tumour-to-heart ratio [3] | Tumour-to-kidneys ratio [3] | Tumour-to-liver ratio [3] | Tumour-to-lung ratio [3] | other results
N=C(N)NCCC[C@@H]1NC(=O)[C@H](CCCCNC(=O)CCOCCOCCOCCOCCNC(=O)CCP(=O)(O)CN2CCN(CP(=O)(O)CCC(=O)NCCOCCOCCOCCOCCC(=O)NCCCC[C@@H]3NC(=O)[C@@H](Cc4ccccc4)NC(=O)[C@H](CC(=O)O)NC(=O)CNC(=O)[C@H](CCCNC(=N)N)NC3=O)CCN(CP(=O)(O)CCC(=O)NCCOCCOCCOCCOCCC(=O)NCCCC[C@@H]3NC(=O)[C@@H](Cc4ccccc4)NC(=O)[C@H](CC(=O)O)NC(=O)CNC(=O)[C@H](CCCNC(=N)N)NC3=O)CC2)NC(=O)[C@@H](Cc2ccccc2)NC(=O)[C@H](CC(=O)O)NC(=O)CNC1=O (single isomer, unassigned) [^68Ga-TRAP-(RGD)3, metal not drawn] | improved tumour targeting | 0.7 ± 0.1 | 1.0±0.2 | 5.8±0.9 | 0.3±0.07 | 4.4±1.4 | 0.5±0.1 | 0.8±0.2 | 1.5±0.4 | 4.8±1.2 | 4.6±1.0 | 0.9±0.2 | 0.8±0.2 | 4.4±0.8 | 38.5±3.8 | 1.4±0.4 | 15.3±2.3 | 1.1±0.1 | 3.0±0.5 | 4.8±0.9 | Tumour-to-muscle ratio [3]: 20.9±3.6; Tumour-to-pancreas ratio [3]: 17.3±3.7; Tumour-to-spleen ratio [3]: 3.0±0.5; Tumour-to-stomach ratio [3]: 3.0±0.7
C/C1=C/C(=O)N(O)CCC[C@H](NC(=O)CCC(=O)NCCCC[C@@H]2NC(=O)[C@@H](Cc3ccccc3)NC(=O)[C@H](CC(=O)O)NC(=O)CNC(=O)[C@H](CCCNC(=N)N)NC2=O)C(=O)OCC/C(C)=C\C(=O)N(O)CCC[C@H](NC(=O)CCC(=O)NCCCC[C@@H]2NC(=O)[C@@H](Cc3ccccc3)NC(=O)[C@H](CC(=O)O)NC(=O)CNC(=O)[C@H](CCCNC(=N)N)NC2=O)C(=O)OCC/C(C)=C\C(=O)N(O)CCC[C@H](NC(=O)CCC(=O)NCCCC[C@@H]2NC(=O)[C@@H](Cc3ccccc3)NC(=O)[C@H](CC(=O)O)NC(=O)CNC(=O)[C@H](CCCNC(=N)N)NC2=O)C(=O)OCC1 [^68Ga-FSC-(RGD)3, metal not drawn] | improved tumour targeting | 2.2 ± 0.3 | 1.9±0.3 | 3.5±0.6 | 0.4±0.08 | 2.4±0.4 | 0.4±0.05 | 0.8±0.1 | 0.9±0.1 | 3.6±0.6 | 3.0±0.4 | 0.6±0.06 | 0.6±0.1 | 12.5±2.5 | 30.7±8.1 | 1.5±0.4 | 12.4±3.2 | 1.9±0.3 | 2.5±0.2 | 4.8±0.9 | Tumour-to-muscle ratio [3]: 17.2±3.2; Tumour-to-pancreas ratio [3]: 17.9±3.5; Tumour-to-spleen ratio [3]: 2.6±0.5; Tumour-to-stomach ratio [3]: 2.6±0.3
